Data reported in ChEMBL document CHEMBL4665666, “Discovery and characterization of trypanocidal cysteine protease inhibitors from the 'malaria box'” (Eur J Med Chem, 2019).

Columns and labels:
cathepsin S [1] = biological target: T1, cathepsin S (Homo sapiens, UniProt P25774); assay: Inhibition of recombinant human cathepsin S expressed in Escherichia coli at 1 uM using Z-VVR-AMC as substrate preincubated for 10 mins followed by substrate addition and measured after 15 mins by microplate reader based assay relative to control; settings: probe Z-VVR-AMC, in the assay text read “preincubated for 5 mins” for “preincubated for 10 mins”, time 20 min
Summary of the method: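 Run with or without 5 min compound–enzyme pre-incubation. AMC fluorescence at 380/460 nm over 15 min. Inhibition relative to DMSO (2% final); E64 1 µM as positive control. Two independent experiments, each in triplicate.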

cathepsin B [2] = biological target: T2, cathepsin B (Rattus norvegicus, UniProt P00787); assay: Inhibition of rat cathepsin B at 1 uM using Z-FR-AMC as substrate preincubated for 5 mins followed by substrate addition and measured after 15 mins by microplate reader based assay relative to control; settings: probe Z-FR-AMC
cathepsin S [3] = biological target: T1, cathepsin S; assay: Inhibition of recombinant human cathepsin S expressed in Escherichia coli at 1 uM using Z-VVR-AMC as substrate and measured after 15 mins without preincubation by microplate reader based assay relative to control; settings: probe Z-VVR-AMC
[4] = biological target: Rhodesain (Trypanosoma brucei rhodesiense) (UniProt Q95PM0); assay: Inhibition of recombinant Trypanosoma brucei rhodesain expressed in Pichia pastoris at 0.5 uM using Z-FR-AMC as substrate and measured at 12 sec interval for 5 mins without preincubation by fluorimetric analysis relative to control
Summary of the method: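 Recombinant rhodesain or cruzain (1 nM) in 0.1 M sodium acetate pH 5.5, 0.01% Triton X-100, 1 mM β-mercaptoethanol. Compound at a single concentration, either without or after 10 min enzyme pre-incubation. Z-FR-AMC 2.5 µM, read at 340/440 nm every 12 s for 5 min. Inhibition is relative to DMSO, with E-64 as positive control. Done in duplicate (primary screen) or triplicate.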

cathepsin B [5] = biological target: T2, cathepsin B; assay: Inhibition of rat cathepsin B at 1 uM using Z-FR-AMC as substrate measured after 15 mins without preincubation by microplate reader based assay relative to control; settings: probe Z-FR-AMC

T1 sequence (P25774 whole entry): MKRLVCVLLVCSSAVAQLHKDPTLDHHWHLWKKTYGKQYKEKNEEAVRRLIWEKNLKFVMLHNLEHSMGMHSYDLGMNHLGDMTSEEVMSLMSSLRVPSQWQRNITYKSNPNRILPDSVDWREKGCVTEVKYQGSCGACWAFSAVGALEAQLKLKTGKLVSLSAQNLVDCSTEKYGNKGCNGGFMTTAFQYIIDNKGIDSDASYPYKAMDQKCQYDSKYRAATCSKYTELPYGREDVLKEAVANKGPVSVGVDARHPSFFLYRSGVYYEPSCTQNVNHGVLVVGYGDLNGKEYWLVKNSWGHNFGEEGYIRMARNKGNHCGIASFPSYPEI
T2 sequence (P00787 whole entry): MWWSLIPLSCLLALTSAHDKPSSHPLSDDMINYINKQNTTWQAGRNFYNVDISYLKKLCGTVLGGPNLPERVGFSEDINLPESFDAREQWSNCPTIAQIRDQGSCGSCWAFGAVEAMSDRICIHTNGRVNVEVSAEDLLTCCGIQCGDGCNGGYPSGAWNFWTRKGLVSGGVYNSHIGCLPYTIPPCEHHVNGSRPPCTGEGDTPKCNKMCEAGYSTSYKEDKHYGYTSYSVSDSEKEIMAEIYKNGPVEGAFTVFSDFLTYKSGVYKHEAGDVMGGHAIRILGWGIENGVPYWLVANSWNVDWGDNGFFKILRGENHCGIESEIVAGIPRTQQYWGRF
Rhodesain (Trypanosoma brucei rhodesiense), sequence (Q95PM0 1-450): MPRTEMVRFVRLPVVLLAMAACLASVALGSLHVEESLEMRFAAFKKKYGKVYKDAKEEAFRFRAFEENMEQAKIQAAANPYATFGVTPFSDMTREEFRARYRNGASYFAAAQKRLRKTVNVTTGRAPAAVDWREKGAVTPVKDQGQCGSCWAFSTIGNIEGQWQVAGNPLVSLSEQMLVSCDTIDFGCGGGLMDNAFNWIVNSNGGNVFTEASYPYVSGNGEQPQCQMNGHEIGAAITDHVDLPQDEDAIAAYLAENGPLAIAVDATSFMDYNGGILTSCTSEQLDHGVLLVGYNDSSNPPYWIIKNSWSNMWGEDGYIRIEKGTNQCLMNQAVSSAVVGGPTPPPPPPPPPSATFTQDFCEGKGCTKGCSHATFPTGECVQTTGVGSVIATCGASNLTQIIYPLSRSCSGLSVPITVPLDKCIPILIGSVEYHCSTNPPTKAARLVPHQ

- inhibition at 0.25 h, 1 µM (cathepsin S [1]): 99.9%
- inhibition at 0.25 h, 1 µM (cathepsin B [2]): 100%
- inhibition at 0.25 h, 1 µM (cathepsin S [3]): 99.9%
- inhibition [4]: 36%
- inhibition at 0.25 h, 1 µM (cathepsin B [5]): 99.1%
SMILES: CC(C)C[C@H](NC(=O)[C@H]1O[C@@H]1C(=O)O)C(=O)NCCCCN=C(N)N [E-64]
